Source: ChEMBL document CHEMBL2380307, “Discovery of diarylurea P2Y(1) antagonists with improved aqueous solubility” (Bioorg Med Chem Lett, 2013)
Values belong to the compound of their own block, whether it stands above or below them.

Assays:
[1] = Lipophilicity, log P of the compound by RP-HPLC analysis; format: physicochemical
[2] = Oral bioavailability in rat at 1 mg/kg; format: ADME, organism-based; conditions: in vivo
Outline: (§1)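 Rat PK. Dosing was either 1 mg/kg IV/PO in 10% DMAC/10% EtOH/10% cremophor/70% H2O, or 1 mg/kg IV in 10% EtOH/10% cremophor/80% H2O, or 2 mg/kg IV with 5 mg/kg PO in 10% EtOH/10% cremophor/80% H2O. Read-outs: CL, Vss, t1/2, F.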

Rattus norvegicus = experiment: Volume of distribution at steady state in rat at 1 mg/kg, iv and po; format: ADME, organism-based; design: dose 1 mg/kg, route oral; conditions: in vivo
Outline: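 Rats dosed at 1 mg/kg by both IV and PO routes in 10% DMAC/10% EtOH/10% cremophor/70% H2O. Steady-state volume of distribution was derived from the IV plasma profile.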

[3] = Half life in rat at 1 mg/kg, iv and po; format: ADME, organism-based; design: dose 1 mg/kg, route oral; conditions: in vivo; outline: as §1
[4] = Permeability from apical to basolateral side of human Caco2 cells; format: ADME, cell-based; conditions: Caco-2, read-out: permeability
[5] = (§2) Metabolic stability in rat liver microsomes assessed as compound remaining after 10 mins; format: ADME, Microsome; conditions: liver microsomes, read-out: Stability
Outline: (§3)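 Liver microsomes incubated for 10 min; read-out is percentage of parent remaining.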

Plasma [6] = experiment: Plasma concentration in rat at 1 mg/kg, iv followed by administered 25 mg/kg/hr of sustaining dose; format: ADME, organism-based; conditions: in vivo
Outline: (§4)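 Rats pretreated IV with a loading dose plus sustaining infusion (1 + 2.5, 1 + 5, 1 + 10 or 1 + 25 mg/kg + mg/kg/h). Arterial thrombosis was induced with FeCl2, and thrombus weight was measured; plasma concentrations were measured at each dose. n=6–8 per dose. Vehicle controls received 10% DMA/90% 5% dextrose IV.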

Plasma [7] = experiment: Plasma concentration in rat at 1 mg/kg, iv followed by administered 10 mg/kg/hr of sustaining dose; format: ADME, organism-based; conditions: in vivo; outline: as §4
Plasma [8] = experiment: Plasma concentration in rat at 1 mg/kg, iv followed by administered 5 mg/kg/hr of sustaining dose; format: ADME, organism-based; conditions: in vivo; outline: as §4
Plasma [9] = experiment: Plasma concentration in rat at 1 mg/kg, iv followed by administered […] of sustaining dose; format: ADME, organism-based; conditions: in vivo
Plasma [10] = experiment: Plasma concentration in rabbit cuticle bleeding model at 15 mg/kg, iv followed by administered 23.4 mg/kg/hr of sustaining dose; format: ADME, organism-based, Oryctolagus cuniculus; conditions: in vivo
Outline: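 Rabbit cuticle bleeding model with IV loading dose plus sustaining infusion (15 or 9 mg/kg + 23.4 mg/kg/h). Measured ex vivo platelet aggregation blockade, cuticle bleeding time, average plasma concentration and blood pressure.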

Liver microsomes [11] = experiment: (§5) Metabolic stability in human liver microsome assessed as compound remaining after 10 mins; format: ADME; conditions: microsomes, 10 min
[12] = Half life in rat at 1 mg/kg, iv; format: ADME, organism-based; design: dose 1 mg/kg, route intravenous; conditions: in vivo; outline: as §1
[13] = Clearance in rat at 1 mg/kg, iv; format: ADME, organism-based; design: dose 1 mg/kg, route intravenous; conditions: in vivo; outline: as §1
[14] = Volume of distribution at steady state in rat at 1 mg/kg, iv; format: ADME, organism-based; design: dose 1 mg/kg, route intravenous; conditions: in vivo, read-out: Vdss
Outline: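 Rat PK: single 1 mg/kg IV dose in 10% EtOH/10% cremophor/80% H2O. Vss was derived from plasma concentration–time data.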

[15] = as §5; format: ADME, microsomes; conditions: liver microsomes, read-out: Stability
Liver microsomes [16] = experiment: as §2; format: ADME, Microsome; conditions: microsomes, 10 min; outline: as §3
[17] = Half life in rat at 2 mg/kg, iv and 5 mg/kg, po; format: ADME, organism-based; conditions: in vivo; outline: as §1
[18] = Oral bioavailability in rat at 5 mg/kg; format: ADME, organism-based; conditions: in vivo; outline: as §1
[19] = Volume of distribution at steady state in rat at 2 mg/kg, iv and 5 mg/kg, po; format: ADME, organism-based; conditions: in vivo, read-out: Vdss
Outline: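 Rats given 2 mg/kg IV and 5 mg/kg PO in 10% EtOH/10% cremophor/80% H2O. Vss was obtained from the IV pharmacokinetic profile.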

[20] = Clearance in rat at 2 mg/kg, iv and 5 mg/kg, po; format: ADME, organism-based; conditions: in vivo; outline: as §1

logP [1]: 5.7
bioavailability [2]: 7%
Vdss (Rattus norvegicus): 5.6 L/kg
half-life [3]: 15 h
Papp A→B [4]: 2.1 ×10⁻⁶ cm/s
remaining at 10 min [5]: 86%
Compound: CC(C)(C)c1ccccc1Oc1ncccc1NC(=O)Nc1ccc(OC(F)(F)F)cc1

logP [1]: 5.1
Compound: COC(=O)C1(c2ccc(NC(=O)Nc3cccnc3Oc3ccccc3C(C)(C)C)cc2)CC1

logP [1]: 3.7
Compound: CC(C)(C)c1ccccc1Oc1ncccc1NC(=O)Nc1ccc(C2(CN3CCCC3)CC2)cc1

logP [1]: 5.5
Compound: CC(C)(C)c1ccccc1Oc1ncccc1NC(=O)Nc1ccc(-c2ccccc2CO)cc1F

logP [1]: 3.9
Compound: CN1CCN(c2ccc(NC(=O)Nc3cccnc3Oc3ccccc3C(C)(C)C)cc2)CC1

logP [1]: 5.8
Compound: CC(C)(C)c1ccccc1Oc1ncccc1NC(=O)Nc1ccc(N2CCN(Cc3ccccc3)CC2)cc1

logP [1]: 5.5
Compound: CC(C)(C)c1ccccc1Oc1ncccc1NC(=O)Nc1ccc(N2CCCCC2)cc1

logP [1]: 5.3
concentration (Plasma [6]): 13.7 µM
concentration (Plasma [7]): 8.5 µM
concentration (Plasma [8]): 3.6 µM
concentration (Plasma [9]): 1.3 µM
concentration (Plasma [10]): 5 µM
Stability (Liver microsomes [11]): Unstable
half-life [12]: 1.5 h
clearance [13]: 158 mL/min/kg
Vd [14]: 8.7 L/kg
remaining at 10 min [5]: 24%
Compound: CN(C)Cc1ccccc1-c1ccc(NC(=O)Nc2cccnc2Oc2ccccc2C(C)(C)C)c(F)c1

logP [1]: 5.4
Compound: CN(C)Cc1ccc(-c2ccc(NC(=O)Nc3cccnc3Oc3ccccc3C(C)(C)C)c(F)c2)cc1

logP [1]: 5.1
remaining at 10 min [15]: 12%
Stability (Liver microsomes [16]): Unstable
Compound: CN(C)CC(C)(C)COc1ccc(NC(=O)Nc2cccnc2Oc2ccccc2C(C)(C)C)cc1

logP [1]: 4.7
remaining at 10 min [15]: 29%
Compound: CN(C)CC(C)(C)COc1ccc(NC(=O)Nc2cccnc2Oc2ccccc2[Si](C)(C)C)cc1

logP [1]: 5.2
Stability (Liver microsomes [11]): Unstable
Stability (Liver microsomes [16]): Unstable
Compound: CN(C)CC(C)(C)COc1ccc(NC(=O)Nc2cccnc2Oc2ccccc2C(C)(C)C)c(F)c1

logP [1]: 3.8
Compound: CC(C)N1CCC(COc2ccc(NC(=O)Nc3cccnc3Oc3ccccc3C(C)(C)C)c(F)c2)CC1

logP [1]: 5.2
half-life [17]: 3.4 h
bioavailability [18]: 40%
Vd [19]: 5 L/kg
clearance [20]: 22 mL/min/kg
Papp A→B [4]: 1.6 ×10⁻⁶ cm/s
remaining at 10 min [5]: 67%
Compound: CC(C)CN1CCC(COc2ccc(NC(=O)Nc3cccnc3Oc3ccccc3C(C)(C)C)c(F)c2)CC1

Second part, the compound before the results:

Compound: COCC1(c2ccc(NC(=O)Nc3cccnc3Oc3ccccc3C(C)(C)C)cc2)CC1
logP [1]: 5.2

Compound: CC(C)(C)c1ccccc1Oc1ncccc1NC(=O)Nc1ccc(C2(CO)CC2)cc1
logP [1]: 4.6

Compound: CC(C)(C)c1ccccc1Oc1ncccc1NC(=O)Nc1ccc(N2CCNCC2)cc1
logP [1]: 3.2

Compound: CC(C)(C)c1ccccc1Oc1ncccc1NC(=O)Nc1ccc(N2CCOCC2)cc1F
logP [1]: 4.5

Compound: CN(C)Cc1ccc(NC(=O)Nc2cccnc2Oc2ccccc2C(C)(C)C)c(F)c1
logP [1]: 4.2

Compound: CN(C)Cc1cccc(-c2ccc(NC(=O)Nc3cccnc3Oc3ccccc3C(C)(C)C)c(F)c2)c1
logP [1]: 5.5

Compound: CC(C)(C)c1ccccc1Oc1ncccc1NC(=O)Nc1ccc(OCC2CCN(Cc3ccccc3)CC2)cc1F
logP [1]: 5.8

Compound: CC(C)CCN1CCC(COc2ccc(NC(=O)Nc3cccnc3Oc3ccccc3C(C)(C)C)c(F)c2)CC1
logP [1]: 5.5

Compound: CC(C)CN1CCC(COc2ccc(NC(=O)Nc3cccnc3Oc3ccccc3C(C)(C)C)cc2)CC1
logP [1]: 4.5
